Assay outcomes (PubChem)
A selection: hits, their analogues and other compounds. The true share with any hit is near 4.9%.
STAT1 blocker: STAT1 signaling inhibitors, primary screen, cell-based, HTS, luciferase reporter. AID 920, 2007. actives 0.35% (n = 200,000). inhibition, % at 5.5 µM. NIH 3T3 STAT1-luciferase reporter, IFN-gamma, luminescence;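 active means inhibition above a set limit, the mean inhibition across all tested compounds plus 3 SD, cut at about 34% in these data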
STAT3 inh: IL-6 driven STAT3 reporter inhibitors, primary screen, U3A cells, luciferase, luminescence, MLSCN library | actives 0.89% (n = 190,000) | inhibition, % at 5.5 µM | IL-6 STAT3-luciferase reporter; host cell line lacks STAT1;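 active means inhibition above the mean inhibition across all screened compounds plus 3 SD, cut at about 44% in these data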
APP 5'UTR act: activators of APP 5'UTR luciferase reporter, primary screen, SH-SY5Y cells | activation, % at 2 µM | actives 1% (n = 190,000) | SH-SY5Y APP 5'UTR luciferase reporter, luminescence; zero percent = DMSO vehicle wells;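 active means activation above a set limit, based on mean plus 3 SD of controls, cut at about 140% in these data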
NF-kB neuron act: activators of NF-kB expression in neurons, primary screen, cell-based, HTS | actives 1.6% (n = 190,000) | AID 1239, 2008 | human neuronal cells, NF-kB reporter expression; active compounds read high | fold change at 12.5 µM; in the data active means fold change above about 3.3
STAT1 act-1: STAT1 signaling activators, primary screen, cell-based, HTS, luciferase reporter; actives 2.6% (n = 200,000); activation (% of control), % at 5.5 µM; NIH 3T3 STAT1-luciferase reporter, IFN-gamma, luminescence; 100% = IFN-gamma alone, no compound;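 active means activation above the screen-wide mean activation plus 3 SD, cut at about 130% in these data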
STAT3 act-1: IL-6 driven STAT3 reporter potentiators, primary screen, U3A cells, luciferase, luminescence, MLSCN library; IL-6 STAT3-luciferase reporter; 100% = signal with IL-6 EC80 alone; activation (% of control), % at 5.6 µM; actives 0.91% (n = 190,000);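 active means activation above the screen-wide mean of compound activation plus 3 SD, cut at about 130% in these data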
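System – human U3A cells carrying STAT3-luciferase construct · Probe or stimulus – Interleukin-6, 33 ng/mL · Schedule – compound 1 h, then IL-6 6 h at 37 °C · Signal – luminescence from STAT3-driven luciferase reporter · Evaluation – percent of IL-6-only median luminescence · Benchmarks – IL-6-only high control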
STAT3 act-2: STAT3 reporter potentiators, retest of hits, confirmation, U3A cells, luciferase, luminescence. AID 1267, 2008. IL-6 potentiation; U3A cells lack STAT1; 100 means same as IL-6 alone. actives 64% (n = 1,200). shares compounds with STAT3 act-1. potentiation (% of control), % at 5.7 µM;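 active means percent activation of the STAT3 luciferase reporter above a set limit taken from the earlier primary screen, cut at about 130% in these data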
NFkB act STAT3ct: NF-kB reporter activators in human cells, counter-screen for STAT3 activator project | actives 11% (n = 1,200) | AID 1309, 2008 | shares compounds with STAT3 act-1 | activation (% of control), % at 5.7 µM | NF-kappaB reporter activation; in the data active means activation above about 120%;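 further: reporter induced by TNF-alpha stimulation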
STAT1 act-2: STAT1 reporter activators, IFN-gamma induced, counter-screen for STAT3 activator project, cell-based, NIH 3T3, luciferase luminescence; AID 1318, 2008; shares compounds with STAT3 act-1; NIH 3T3 STAT1-luciferase reporter; activation (% of control), % at 5.7 µM; actives 13% (n = 1,200);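 active means activation above the solvent-only control well mean plus 3 SD, set per screening run, cut at about 120% in these data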
Of the large screens only hits and unclear results are named; the others gave an inactive call (follow-up assays come after a bar, where shown).

O=C(N/N=C/c1c[nH]c2ccccc12)c1[nH]c2ccc(Br)cc2c1-c1ccccc1	NF-kB neuron act 3.6, STAT3 act-1 150 | STAT3 act-2 inactive | NFkB act STAT3ct 157 | STAT1 act-2 inactive
O=C(CN(c1ccc(Cl)c(C(F)(F)F)c1)S(=O)(=O)c1ccccc1)N/N=C/c1cccc2c1OCCO2	none
CC1CCN(C(=O)Cn2c(=O)n(CCc3ccccc3)c(=O)c3ccccc32)CC1	STAT3 act-1 140.3 | STAT3 act-2 138.4 | NFkB act STAT3ct inactive | STAT1 act-2 inactive
O=C(O)CSc1c[nH]c2ccccc12	STAT3 act-1 151 | STAT3 act-2 inactive | NFkB act STAT3ct inactive | STAT1 act-2 inactive
Cc1cc(=O)oc2cc(OCC3CC(c4ccc(Cl)cc4)=NO3)ccc12 (centres undefined)	none
O=C(COc1ccc(-c2ccccc2)cc1)N1CCN(C(=O)c2cccs2)CC1	none
COc1ccc(-c2cc(C(F)(F)F)c(C#N)c(SCC(=O)Nc3nc(C)co3)n2)cc1	none
Brc1cc(Br)c2nc(-c3cccs3)ccc2c1	STAT3 act-1 145 | STAT3 act-2 inactive | NFkB act STAT3ct inactive | STAT1 act-2 125
CSc1nc2ccc(NC(=O)C3=NN(c4ccccc4)C(=O)CC3)cc2s1	STAT3 act-1 138 | STAT3 act-2 161 | NFkB act STAT3ct inactive | STAT1 act-2 inactive
CC(C)C(NC(=O)C(NC(=O)C1O[C@@H]2OC(C)(C)O[C@@H]2[C@H]2OC(C)(C)O[C@@H]12)C(C)C)C(=O)O (some centres undefined)	none
Cc1ccc(NC(=O)C2=C(O)CCn3c2nc2ccccc23)cc1	STAT3 act-1 149 | STAT3 act-2 inactive | NFkB act STAT3ct inactive | STAT1 act-2 inactive
CCC1=Nc2cc(C(=O)NCc3ccco3)ccc2Sc2ccc(C)cc21	STAT3 act-1 145 | STAT3 act-2 inactive | NFkB act STAT3ct 154 | STAT1 act-2 inactive
COc1ccc(C(C)=O)c2c1OCCO2	none
Oc1ccc(Br)cc1-c1cc(-c2ccco2)[nH]n1	STAT3 act-1 136 | STAT3 act-2 inactive | NFkB act STAT3ct inactive | STAT1 act-2 inactive
Oc1ccc2ccccc2c1CNc1cnc2ccccc2c1	STAT3 act-1 146 (no result: APP 5'UTR act) | STAT3 act-2 133 | NFkB act STAT3ct inactive | STAT1 act-2 inactive
CC(=O)c1ccc(-c2nnc(CCC(=O)N(C)Cc3c(C)nc4ccccn34)o2)s1	none
COc1ccc2nc(NC(=O)CSc3nnnn3C3CCCCC3)sc2c1	none
COc1ccc(C2=Nn3c(nnc3-c3ccccc3OC)SC2)cc1OC	STAT3 act-1 150 | STAT3 act-2 inactive | NFkB act STAT3ct 128 | STAT1 act-2 inactive
Cc1ccc(C(=O)Nc2ccc3cn[nH]c3c2)cc1S(=O)(=O)N1CCCCC1	STAT3 act-1 143 | STAT3 act-2 139 | NFkB act STAT3ct inactive | STAT1 act-2 142
O=C(Cc1ccc(Cl)cc1)Nc1ncc([N+](=O)[O-])s1	none
CCOC(=O)CSc1nc(-c2ccccc2)nc2c1oc1ccccc12	STAT3 act-1 137 | STAT3 act-2 134 | NFkB act STAT3ct inactive | STAT1 act-2 inactive
Cc1nc2nc(-c3ccc(Cl)cc3)nn2c(C)c1Cl	STAT3 act-1 167.0 | STAT3 act-2 163.6 | NFkB act STAT3ct inactive | STAT1 act-2 124.0
Cc1oc(-c2ccc(Cl)cc2)nc1CN1CCCC(C(=O)NCc2ccco2)C1 (centres undefined)	none
O=C(CCN1CCOCC1)N1CCc2c([nH]c3ccccc23)C1c1cccc(Cl)c1 (centres undefined)	STAT3 act-1 142 | STAT3 act-2 172 | NFkB act STAT3ct inactive | STAT1 act-2 inactive
Cc1nnc(SCC(=O)Nc2ccc3c(c2)OCO3)n(N)c1=O	none
O=C(C1CC(=O)N(C2CCCCC2)C1)N1CCc2ccccc21 (centres undefined)	STAT3 act-1 139 | STAT3 act-2 inactive | NFkB act STAT3ct inactive | STAT1 act-2 inactive
COc1ccc(C(C)=O)c2c(O)cccc12	STAT3 act-1 150 | STAT3 act-2 148 | NFkB act STAT3ct inactive | STAT1 act-2 inactive
CC(C)CC(=O)NC(=S)Nc1nc(-c2ccccc2)cs1	STAT3 act-1 144 | STAT3 act-2 140 | NFkB act STAT3ct inactive | STAT1 act-2 inactive
Cc1nonc1CC(=O)N1CCc2c([nH]c3ccccc23)C1c1ccccc1F (centres undefined)	STAT3 act-1 149 | STAT3 act-2 143 | NFkB act STAT3ct inactive | STAT1 act-2 inactive
CCOC(=O)c1sc(NC(=O)CSc2nc(-c3ccco3)cc(C(F)(F)F)n2)c(C(=O)OC(C)C)c1C	none (no result: NF-kB neuron act)
Cc1ccc(C(=O)N2C(CC(=O)Nc3ccc(Cl)cc3)C(=O)NC3CCCCC32)cc1 (centres undefined)	none
CC(Sc1c[nH]c2ccccc12)C(=O)O (centres undefined)	STAT3 act-1 147 | STAT3 act-2 inactive | NFkB act STAT3ct inactive | STAT1 act-2 inactive
OC1(c2ccccc2)c2ccccc2-c2ncccc21 (centres undefined)	STAT3 act-1 137 | STAT3 act-2 134 | NFkB act STAT3ct inactive | STAT1 act-2 inactive
O=C(/C=C/c1ccc2c(c1)OCO2)Nc1nc(-c2ccc(F)cc2)cs1	none
N/C(=N\c1nc2c(c(=O)[nH]1)CCC2)Nc1cccc2ccccc12	none
Cc1ccc(CNC(=O)Cc2csc(Nc3nc(=S)[nH]c4ccccc34)n2)cc1	STAT3 act-1 141 | STAT3 act-2 133 | NFkB act STAT3ct inactive | STAT1 act-2 inactive
N#C/C(=C\c1ccc(-c2ccc(C(=O)O)cc2)o1)c1nc2ccccc2[nH]1	STAT3 act-1 189 | STAT3 act-2 205 | NFkB act STAT3ct 134 | STAT1 act-2 141
CC(=O)Nc1c(C(=O)O)oc2ccc(Cl)cc12	STAT3 act-1 140 | STAT3 act-2 inactive | NFkB act STAT3ct inactive | STAT1 act-2 inactive
CC(=O)n1c2c(c3ccccc31)OC(N)=C(C#N)C2c1cccc(Cl)c1Cl (centres undefined)	STAT3 act-1 141 | STAT3 act-2 141 | NFkB act STAT3ct inactive | STAT1 act-2 inactive
COCCCn1cc(C(=O)c2ccccc2OCC(=O)Nc2cccc(F)c2)cc(C#N)c1=O	none
Cc1ccc(C2=C/C(=C/c3cccs3)C(=O)O2)cc1	none
Cc1c(Cl)cccc1NC(=O)CN1CCN(CCN=CC2=C(O)CC(c3ccccc3)CC2=O)CC1 (centres undefined)	none
O=C(Nc1ccccc1N1CCN(C(=O)c2ccccc2)CC1)c1cc(Br)ccc1Cl	none
CC(C)(C)NC(=O)NC(=O)CSc1nnc(COc2ccccc2Cl)o1	none
Cc1cc(C)cc(NC(=S)NCCN(C2CCCCC2)C2CCCC2)c1	none
